The results in this text go back to ChEMBL document CHEMBL2390903, “Anti-tubercular agents. Part 7: a new class of diarylpyrrole-oxazolidinone conjugates as antimycobacterial agents” (Eur J Med Chem, 2013).

The test system of data set [1] is Staphylococcus aureus. Put plainly: Antibacterial activity against Staphylococcus aureus MTCC 96 assessed as growth inhibition at 20 ug/mL after 24 hrs. In kind it is functional. The settings on record: MTCC 96, 24 h, read-out: IZ.
The next data set deals with Pseudomonas aeruginosa. Put plainly: Antibacterial activity against Pseudomonas aeruginosa MTCC 2453 assessed as growth inhibition after 24 hrs by agar dilution method. As to conditions: MTCC 2453, 24 h. In kind it is functional.
Data set [2] in a line: Selectivity index, ratio of IC50 for mouse J744 cells to MIC for Mycobacterium tuberculosis H37Rv. The class given is functional.
Data set [3] relates to Micrococcus luteus. Put plainly: Antibacterial activity against Micrococcus luteus MTCC 2470 assessed as growth inhibition at 20 ug/mL after 24 hrs. The class given is functional. As to conditions: MTCC 2470, 24 h, read-out: IZ.
The subject of data set [4] is Staphylococcus. Put plainly: Antibacterial activity against 16-membered ring macrolide- lincosamide-streptogramin B-resistant Staphylococcus MTCC 2940 assessed as growth inhibition at 20 ug/mL after 24 hrs. The class given is functional. As to conditions: MTCC 2940, 24 h, read-out: IZ.
Data set [5] has as its system Mycobacterium tuberculosis. Put plainly: Antitubercular activity against Mycobacterium tuberculosis H37Rv assessed as growth inhibition after 2 to 3 weeks by broth microdilution method. The class given is functional. The gist of the method:
(§1)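 Primary screen of all compounds against H37Rv at a single concentration in triplicate by microplate dilution. Actives then went to MIC determination by broth microdilution against H37Rv, rifampicin-resistant and XDR-1 isolates. Plates incubated 2–3 weeks at 37 °C in a CO2 incubator. MIC read visually as absence of growth turbidity. Rifampicin and linezolid served as reference drugs.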

Data set [6] concerns Bacillus subtilis. Put plainly: Antibacterial activity against Bacillus subtilis MTCC 121 assessed as growth inhibition at 20 ug/mL after 24 hrs. As to conditions: MTCC 121, 24 h, read-out: IZ. In kind it is functional.
A short description of data set [7]: Cytotoxicity against mouse J744 cells assessed as growth inhibition at 40 ug/mL after 24 hrs by MTT assay relative to control. As to conditions: read-out: GI. In kind it is cell-based. The gist of the method: (§2)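 Mouse J-774 macrophages exposed to test material (40) in RPMI with 10% FCS for 24 h at 37 °C under CO2. MTT then added with a further 3 h incubation. Formazan absorbance read at […]. Percent cytotoxicity calculated relative to untreated cells.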

In data set [8] the test system is Bacillus subtilis. Put plainly: Antibacterial activity against Bacillus subtilis MTCC 121 assessed as growth inhibition after 24 hrs by agar dilution method. As to conditions: MTCC 121, 24 h. The class given is functional.
Another data set deals with Escherichia coli. Put plainly: Antibacterial activity against Escherichia coli MTCC 739 assessed as growth inhibition after 24 hrs by agar dilution method. The class given is functional. As to conditions: MTCC 739, 24 h.
Data set [9] deals with Mycobacterium tuberculosis. Put plainly: Antitubercular activity against Mycobacterium tuberculosis XDR-1 assessed as growth inhibition after 2 to 3 weeks by broth microdilution method. In kind it is functional. In outline: as §1
Data set [10] concerns Staphylococcus. Put plainly: Antibacterial activity against 16-membered ring macrolide- lincosamide-streptogramin B-resistant Staphylococcus MTCC 2940 assessed as growth inhibition after 24 hrs by agar dilution method. The class given is functional. The settings on record: MTCC 2940, 24 h.
Data set [11] in a line: Cytotoxicity against mouse J744 cells assessed as growth inhibition after 24 hrs by MTT assay. The class given is cell-based. The settings on record: J744, 24 h. The gist of the method:
as §2

Data set [12] deals with Staphylococcus aureus. Put plainly: Antibacterial activity against Staphylococcus aureus MTCC 96 assessed as growth inhibition after 24 hrs by agar dilution method. In kind it is functional. The settings on record: MTCC 96, 24 h.
In data set [13] the test system is Micrococcus luteus. Put plainly: Antibacterial activity against Micrococcus luteus MTCC 2470 assessed as growth inhibition after 24 hrs by agar dilution method. The class given is functional. The settings on record: MTCC 2470, 24 h.
For data set [14], the system named is Bacillus subtilis. Put plainly: Antibacterial activity against Bacillus subtilis MTCC 121 assessed as growth inhibition at 20 mg/mL after 24 hrs. The class given is functional. As to conditions: MTCC 121, 24 h, read-out: IZ.
The subject of data set [15] is Staphylococcus. Put plainly: Antibacterial activity against 16-membered ring macrolide- lincosamide-streptogramin B-resistant Staphylococcus MTCC 2940 assessed as growth inhibition at 20 mg/mL after 24 hrs. In kind it is functional. As to conditions: MTCC 2940, 24 h, read-out: IZ.

Values after ≈ are worked out from the molar mass of the structure shown.

On to `Cc1c(CN2CCN(c3ccc(N4C[C@H](Cn5cc(-c6ccccn6)nn5)OC4=O)cc3F)CC2)cc(-c2ccc(F)cc2F)n1-c1ccc(F)cc1`, for which the zone of inhibition at 20 µg/mL was 39 mm in the data set with Staphylococcus aureus [1], 36 mm in the data set with Micrococcus luteus [3], 40 mm in the data set on Staphylococcus [4] and 24 mm in the data set on Bacillus subtilis [6]. Also, the MIC in the data set on Pseudomonas aeruginosa was > 40 µg/mL; in data set [5], 4 µg/mL (≈ 5.53 µM); in the data set on Bacillus subtilis [8], 1 µg/mL (≈ 1.38 µM); with Escherichia coli it was > 40 µg/mL; in data set [9] it was 16 µg/mL (≈ 22.1 µM); in the data set with Staphylococcus [10], 6 µg/mL (≈ 8.3 µM). Also, the MIC in the data set on Staphylococcus aureus [12] was 0.5 µg/mL (≈ 0.692 µM); in the data set with Micrococcus luteus [13] it was 3 µg/mL (≈ 4.15 µM). The “Selectivity Index” value in data set [2] was >10. Besides, in data set [7], the inhibition at 24 h, 40 ug/mL turned out to be 31.9%. Besides, the IC50 in [11] was > 40 µM.

On to `CC(=O)NC[C@H]1CN(c2ccc(N3CCN(Cc4cc(-c5ccc(C(C)C)cc5)n(-c5ccc(F)cc5F)c4C)CC3)c(F)c2)C(=O)O1`, for which the zone of inhibition at 20 µg/mL in the data set with Staphylococcus aureus [1] was 16 mm; with Micrococcus luteus [3], 18 mm; in the data set on Staphylococcus [4], 15 mm; in the data set with Bacillus subtilis [6], 12 mm. Moreover, the MIC was > 40 µg/mL with Pseudomonas aeruginosa; 4 µg/mL (≈ 6.06 µM) in [5]; 1.5 µg/mL (≈ 2.27 µM) in the data set with Bacillus subtilis [8]; > 40 µg/mL in the data set on Escherichia coli; 16 µg/mL (≈ 24.3 µM) in [9]; 6 µg/mL (≈ 9.09 µM) in the data set with Staphylococcus [10]. Further, the figures for the MIC with Staphylococcus aureus [12] and with Micrococcus luteus [13] were 2 µg/mL (≈ 3.03 µM) and 3 µg/mL (≈ 4.55 µM), respectively. Moreover, the “Selectivity Index” value in [2] was >10. The inhibition at 24 h, 40 ug/mL in [7] worked out at 40.2%. In data set [11], the IC50 is > 40 µM.

Consider `CC(=O)NC[C@H]1CN(c2ccc(N3CCOCC3)c(F)c2)C(=O)O1` [LINEZOLID], for which the zone of inhibition at 20000 µg/mL with Bacillus subtilis [14] came out at 20 mm; in the data set on Staphylococcus [15], 18 mm. Further, the MIC was determined as 1 µg/mL (≈ 2.96 µM) in data set [5]; 0.5 µg/mL (≈ 1.48 µM) in the data set on Bacillus subtilis [8]; 4 µg/mL (≈ 11.9 µM) in data set [9]; 0.5 µg/mL (≈ 1.48 µM) in the data set on Staphylococcus [10]; 1.5 µg/mL (≈ 4.45 µM) in the data set with Staphylococcus aureus [12]; 1 µg/mL (≈ 2.96 µM) in the data set with Micrococcus luteus [13].
